# Measured values from different studies.
Structure (SMILES),tested on,assay,system,conditions,measurement,value
CN(C)CCCC1(c2ccc(F)cc2)OCc2cc(C#N)ccc21 (stereo not shown),Severe acute respiratory syndrome coronavirus 2,"viral replication, inhibitor",A549-ACE2,,IC50,3310 nM
N#C[C@]1(CO)O[C@@H](n2cnc3c(N)ncnc32)C[C@@H]1O,Hepatitis B virus,"viral replication, qPCR",HepG2.2.15,14 days,IC50,66 nM
[O-][N+]1=C(c2ccc(Cl)cc2)C2=NCCN2c2ccccc21,Clostridioides difficile,microbial growth,,,MIC50,0.25 µg/mL
Nc1ccn([C@@H]2CS[C@H](CO)O2)c(=O)n1,Hepatitis B virus,"viral replication, qPCR",HepG2.2.15,14 days,IC50,50 nM
Cc1cc(NC(=O)c2cc3c(=O)n4cccc(C)c4nc3n2C)ccc1Br,Severe acute respiratory syndrome coronavirus 2,viral replication,Vero,1 nM,inhibition,5.51%
CC(=O)[C@H]1CC[C@H]2[C@@H]3CCC4=CC(=O)CC[C@]4(C)[C@H]3CC[C@]12C,Severe acute respiratory syndrome coronavirus 2,viral replication,Vero C1008,,IC50,9330 nM
C=CCNC1=C2C[C@@H](C)C[C@H](OC)[C@H](O)[C@@H](C)/C=C(\C)[C@H](OC(N)=O)[C@@H](OC)/C=C\C=C(/C)C(=O)NC(=C(C)C1=O)C2=O,ARPE-19,"cell growth or viability, MTT",,,IC50,> 20000 nM
Cc1ncc([N+](=O)[O-])n1CCO,Clostridioides difficile,microbial growth,,,MIC90,0.25 µg/mL
CN1CCN(CCc2ccc(Cl)c(Cl)c2)CC1,Severe acute respiratory syndrome coronavirus 2,"viral replication, inhibitor",A549-ACE2,,IC50,2510 nM
C[C@H]1COCCN1c1nc(NCc2cccnc2C(F)(F)F)c2cccnc2n1,Clostridioides difficile,"microbial growth, broth dilution",R20291,,MIC,64 µg/mL
CC(=O)c1cccc(NC(=O)c2cc3c(=O)n4ccccc4nc3n2C)c1,Severe acute respiratory syndrome coronavirus 2,viral replication,Vero,0.1 µM,inhibition,77%
O=[N+]([O-])c1ccc(C2=[N+]([O-])c3ccccc3N3CCN=C23)cc1,Clostridioides difficile,microbial growth,,,MIC50,≤ 0.06 µg/mL
CC(C)=CCc1c(O)ccc(C(=O)/C=C/c2ccc(O)cc2)c1O,Severe acute respiratory syndrome coronavirus 2,"cytopathic effect, inhibitor",Vero C1008,3.125 µM,inhibition,0%
Cc1cccn2c(=O)c3cc(C(=O)Nc4ccc(N(C)C)cc4)n(C)c3nc12,Severe acute respiratory syndrome coronavirus 2,viral replication,Vero,0.1 µM,inhibition,63.6%
CC(C)(C)[C@]1(O)CCN2C[C@H]3c4ccccc4CCc4cccc(c43)[C@@H]2C1,Severe acute respiratory syndrome coronavirus 2,"viral replication, inhibitor",A549-ACE2,,IC50,9120 nM
C=C[C@@](C)(/C=C/c1ccc(O)cc1)CCC=C(C)C,Severe acute respiratory syndrome coronavirus 2,cytopathic effect,Vero C1008,12.5 µM,inhibition,0%
OC(CCN1CCCCC1)(c1ccccc1)C1CCCCC1 (stereo not shown),Severe acute respiratory syndrome coronavirus 2,viral replication,A549-ACE2,,IC50,3160 nM
COc1ccc(C[C@@H]2c3cc(Oc4cc(C[C@@H]5c6cc(O)c(OC)cc6CCN5C)ccc4O)c(OC)cc3CCN2C)cc1,Severe acute respiratory syndrome coronavirus 2,"cytopathic effect, inhibitor",Vero C1008,3.125 µM,inhibition,0%
Fc1ccc([C@@H]2CCNC[C@H]2COc2ccc3c(c2)OCO3)cc1,Severe acute respiratory syndrome coronavirus 2,"viral replication, inhibitor",A549-ACE2,,IC50,2510 nM
CCc1ccc(NC(=O)c2cc3c(=O)n4ccccc4nc3n2C)cc1,Severe acute respiratory syndrome coronavirus 2,viral replication,Vero,1 µM,inhibition,89.3%
OCCN1CCN(CCCN2c3ccccc3C=Cc3ccccc32)CC1,Severe acute respiratory syndrome coronavirus 2,"viral replication, inhibitor",A549-ACE2,,IC50,2510 nM
O=C(/C=C/c1ccc(O)c(O)c1/C=C/c1ccc(O)c(O)c1)O[C@H](Cc1ccc(O)c(O)c1)C(=O)O,Severe acute respiratory syndrome coronavirus 2,"cytopathic effect, inhibitor",Vero C1008,100 µM,inhibition,58.3%
